Assay outcomes deposited in PubChem by several laboratories.
Sampled rows, rich in hits. Any-hit rate of the full collection: about 9.2%.
L major viab = Leishmania major promastigote growth inhibition, primary screen; Leishmania major promastigotes, resazurin fluorescence viability; inhibition, % at 10 µM; hit rate 9% among 200,000; in the data active means inhibition above about 50%;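 further: promastigotes grown with compound for 44 hours at 28 °C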
Dynein cargo inh = inhibitors of GR-EGFP nuclear translocation, primary screen, dynein cargo transport inhibitor project, imaging, high-content, 3617.4 mouse cells | test concentration mostly 20 µM; stimulated with dexamethasone, 1 µM; hits give low values | z-score, hits read low | hit rate 0.47% among 220,000;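 active means plate z-score of nuclear minus cytoplasmic receptor signal below a set negative limit, without overly bright fluorescence or cell loss, cut at about -3.5 in these data, passing the limit was not always enough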;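 further: z-score of nuclear minus cytoplasmic ring GR-EGFP intensity difference per well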
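Schedule: 48 h induction, then 1 h compound, then 30 min agonist, 37 °C. Buffer or medium: tetracycline-free induction medium containing charcoal-stripped FBS. Reagent: 1.0 µM final dexamethasone stimulus. Evaluation: nuclear versus cytoplasmic GR-EGFP signal, averaged per well. Signal: high-content fluorescence imaging after fixation.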
HCT116 bCat-KO = primary screen for growth suppressors in beta-catenin knockout HCT116 cells (colon tumor, human). HCT116 beta-catenin knockout viability, CellTiter-Glo, 60 h; hits give low values. viability, % at 10 µM. hit rate 1.5% among 140,000;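 active means viability at or under a set limit, the compound median less 4 SD, cut at about 6% in these data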;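 further: 0% = Hyamine 1622 control at 20 µM and 100% = untreated cell control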
Autophagy mod = autophagy modulators in MEF cells, primary screen, imaging, high-content, MEF GFP-LC3; MEF GFP-LC3 puncta imaging; test concentration mostly 10 µM; calls only at 10 µM (by protocol); hit rate 0.98% among 190,000;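 active means percentage of spot-positive cells more than 3 SD above its plate mean, without a fluorescence outlier flag or 80% toxicity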;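 further: spot-positive cell cutoff set from DMSO-treated cells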
HCT116 PTEN-null = growth suppression of PTEN-null HCT116, primary screen, cell-based, CellTiter-Glo; HCT116 PTEN-null viability, 60 h; hits give low values; viability, % at 10 µM; hit rate 1.2% among 140,000; AID 827, 2007;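 active means viability at or below a set limit, 4 SD under the median of all tested compounds, cut at about 3.7% in these data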;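 further: PTEN knockout HCT116 line with beta catenin targeted HCT116 as companion control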
* marks the source's active call; other numbers are inactive results; i = inactive; · = no result given; + = active, no number.

SMILES	L major viab	Dynein cargo inh	HCT116 bCat-KO	Autophagy mod	HCT116 PTEN-null
c1ccc2c(-n3cccn3)cccc2c1	31	-0.1	104	i	118
CCOC(=O)C1=C(C)NC(C)=C(C(=O)OCC)C1c1sccc1C	96*	-0.22	66	i	60
Nc1nc(N2CCCCC2)nc(N2CCCCC2)n1	7	-0.87	91	i	97
COc1cccc(-c2nc(CS(=O)(=O)CC(=O)N3CCc4ccccc43)c(C)o2)c1	-2	-0.26	79	i	83
COc1cc(Nc2nnc(C)s2)c(Cl)cc1Cl	17	-0.63	116	i	102
C/C(=N\Nc1cccc2cccnc12)c1ccccn1	51*	1.6	·	i	·
Cc1cccc(N2C(N)=C(C#N)C(C#N)(C#N)C2c2ccccc2)c1 (stereo not drawn)	9	-1.3	97	i	70
COC(=O)c1c(C)[nH]c(C)c1-c1ccccc1Cl	28	-0.14	88	i	86
O=C(CCCN1C(=O)c2cccc3cccc(c23)C1=O)Nc1nccs1	·	-0.24	·	·	·
CC1CCc2c(C(=O)NCCCN3CCOCC3)csc2C1 (stereo not drawn)	93*	-0.078	100	i	108
CCOC(=O)C(=O)Nc1ccc(OCc2ccccc2)cc1	-9	-0.71	·	i	·
COc1ccc(OCCCNCCc2ccccc2)cc1	-11	-0.21	·	i	·
CC(C)(C)c1ccc(OCCCNCc2ccccc2)cc1	99*	5.6	22	i	23
Cc1ccc(S(=O)(=O)N/N=C2/CCCCC2C2CCCCC2)cc1[N+](=O)[O-] (stereo not drawn)	-3	0.04	83	i	89
COc1ccc(N=c2oc3c(OC)cccc3cc2C(=O)NCc2ccco2)c(OC)c1	4	1.5	1.8*	+	4
CCc1nnc(NC(=O)C2Cc3ccccc3CN2S(=O)(=O)CC)s1 (stereo not drawn)	-2	0.19	·	i	·
CC(C)Cc1nnc(NC(=O)CCC(=O)Nc2ccccc2F)s1	·	-0.5	·	·	·
CCCCn1nc(-c2ccccc2)c2nc3ccccc3nc21	-3	-1.5	76	+	73
CC(C)C(=O)N1CCN(c2ccc([N+](=O)[O-])cc2Cl)CC1	50*	1.3	87	i	97
O=C(Nc1ccc(S(=O)(=O)Nc2ncccn2)cc1)c1ccccc1NS(=O)(=O)c1ccc(F)cc1	-6	-0.14	·	i	·
CCN1CCN(CC(O)COc2ccc(C)c(C)c2)CC1 (stereo not drawn)	84*	0.51	94	i	92
O=C(NCc1cccnc1)C(=O)NCC1OCCCN1S(=O)(=O)c1ccccc1 (stereo not drawn)	-6	1.2	100	i	88
CCc1cccc(C)c1NC(=S)NCCc1c(C)[nH]c2ccc(C)cc12	45	-0.98	3.5*	i	4
C/C(=C1/C(=O)N(c2ccc([N+](=O)[O-])cc2)N=C1c1ccccc1)N(C)C	-7	0.15	3.3*	i	2.2*
COc1ccccc1-n1c(SCC(=O)Nc2ccc3c(c2)OCO3)nc2c(c1=O)SCC2	89*	-0.52	96	i	95
SMILES	L major viab	Dynein cargo inh	HCT116 bCat-KO	Autophagy mod	HCT116 PTEN-null
O=C(C1=C[C@@H](c2csc3ccccc23)C[C@@H](OCc2ccc(CO)cc2)O1)N1CCN(Cc2ccc3c(c2)OCO3)CC1	73*	-0.78	·	i	·
Nc1c(C(=O)NC2CC2)c2nc3ccccc3nc2n1-c1ccc2c(c1)OCO2	97*	-0.44	81	i	72
O=C(CSc1nnc(-c2ccncc2)o1)NCc1ccccc1Cl	-2	-0.3	101	i	91
O=C(Nc1cc(SCCO)cc([N+](=O)[O-])c1)c1ccco1	61*	-0.93	88	i	90
CCCC(=O)Nc1ccc(C(=O)N/N=C/c2ccc([N+](=O)[O-])o2)cc1	99*	0.05	2.7*	i	1.9*
O=C(Nc1ccc(Cl)cc1)OCc1cncs1	1	-0.43	73	i	78
